Test results reported in ChEMBL document CHEMBL5705899 (Biochem J, 2014).
Activity calls are given as the source filed them. The rule behind the calls is not given here.

What was measured:
[1] = target: Serine/threonine-protein kinase PINK1, mitochondrial (Homo sapiens) (UniProt Q9BXM7); experiment: Inhibition of recombinant human N-terminal MBP-tagged PINK1 (1 to 570 residues) expressed in Escherichia coli assessed as remaining activity at 1 uM using KKSRGDYMTMQIG as substrate incubated for 30 mins in presence of [gamma-33P]ATP by filter binding method relative to control
[2] = target: Tyrosine-protein kinase JAK2 (Homo sapiens) (UniProt O60674); experiment: Inhibition of JAK2 (unknown origin) assessed as remaining activity at 1 uM relative to control
Summary of the method: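 Dundee panel of 140 protein kinases, tested at a single 1 μM concentration. Each assay was run in triplicate. Remaining activity is expressed relative to a control reaction without inhibitor, as mean ± S.D. Conditions for each kinase were those of the screening centre.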

[3] = target: CDK2/Cyclin A2 (Homo sapiens) (UniProt P24941+P20248); experiment: Inhibition of recombinant human N-terminal GST-tagged CDK2 (2 to 298 residues)/N-terminal GST-tagged Cyclin A2 (171 to 432 residues) expressed in Escherichia coli assessed as remaining activity at 1 uM using YSPTSPSYSPTSPSYSPTSPKKK as substrate incubated for 30 mins in presence of [gamma-33P]ATP by filter binding method relative to control
[4] = target: Proto-oncogene tyrosine-protein kinase Src (Homo sapiens) (UniProt P12931); experiment: Inhibition of recombinant human N-terminal His6-tagged SRC (1 to 536 residues) expressed in baculovirus infected Sf21 cells assessed as remaining activity at 1 uM using KVEKIGEGTYGVVYK as substrate incubated for 30 mins in presence of [gamma-33P]ATP by filter binding method relative to control
[5] = target: Angiopoietin-1 receptor (Homo sapiens) (UniProt Q02763); experiment: Inhibition of human TIE2 at 1 uM using polyEY as substrate in presence of 33P-ATP by ProQinase assay
[6] = target: Megakaryocyte-associated tyrosine-protein kinase (Homo sapiens) (UniProt P42679); experiment: Inhibition of human MATK at 1 uM using polyEy as substrate in presence of 33P-ATP by ProQinase assay
[7] = target: TGF-beta receptor type-1 (Homo sapiens) (UniProt P36897); experiment: Inhibition of human TGFBR1 at 1 uM using RBER-CHKtide as substrate in presence of 33P-ATP by ProQinase assay
[8] = target: Rho-associated protein kinase 1 (Homo sapiens) (UniProt Q13464); experiment: Inhibition of human ROCK1 at 1 uM using 3xChocktide-PKC as substrate in presence of 33P-ATP by ProQinase assay
[9] = target: Calcium/calmodulin-dependent protein kinase type IV (Homo sapiens) (UniProt Q16566); experiment: Inhibition of human CAMK4 at 1 uM using JUN as substrate in presence of 33P-ATP by ProQinase assay
[10] = target: CDK9/cyclin T1 (Homo sapiens) (UniProt O60563+P50750); experiment: Inhibition of human CDK9/CyclinT1 at 1 uM using RBER-CHKtide as substrate in presence of 33P-ATP by ProQinase assay; type: protein-complex assay
[11] = target: Calcium/calmodulin-dependent protein kinase kinase 1 (Homo sapiens) (UniProt Q8N5S9); experiment: Inhibition of human CAMKK1 at 1 uM using RB-CTF as substrate in presence of 33P-ATP by ProQinase assay
[12] = target: Serine/threonine-protein kinase WNK2 (Homo sapiens) (UniProt Q9Y3S1); experiment: Inhibition of human WNK2 at 1 uM using RBER-CHKtide as substrate in presence of 33P-ATP by ProQinase assay
[13] = target: Protein kinase C zeta type (Homo sapiens) (UniProt Q05513); experiment: Inhibition of human PKCzeta at 1 uM using 3xChocktide-PKC as substrate in presence of 33P-ATP by ProQinase assay
[14] = target: Protein-tyrosine kinase 2-beta (Homo sapiens) (UniProt Q14289); experiment: Inhibition of human PYK2 at 1 uM using polyEY as substrate in presence of 33P-ATP by ProQinase assay
[15] = target: SRSF protein kinase 2 (Homo sapiens) (UniProt P78362); experiment: Inhibition of human SRPK2 at 1 uM using MBP as substrate in presence of 33P-ATP by ProQinase assay
[16] = target: Serine/threonine-protein kinase Nek3 (Homo sapiens) (UniProt P51956); experiment: Inhibition of human NEK3 at 1 uM using RBER-CHKtide as substrate in presence of 33P-ATP by ProQinase assay
[17] = target: Wee1-like protein kinase (Homo sapiens) (UniProt P30291); experiment: Inhibition of human WEE1 at 1 uM using poly(Ala,Glu,Lys,Tyr) as substrate in presence of 33P-ATP by ProQinase assay
[18] = target: Cyclin-dependent kinase 5/CDK5 activator 1 (Homo sapiens) (UniProt Q00535+Q15078); experiment: Inhibition of human CDK5/p25NCK at 1 uM using RBER-CHKtide as substrate in presence of 33P-ATP by ProQinase assay; type: protein-complex assay
[19] = target: Glycogen synthase kinase-3 alpha (Homo sapiens) (UniProt P49840); experiment: Inhibition of human GSK3alpha at 1 uM using SUPT5 754-837 as substrate in presence of 33P-ATP by ProQinase assay
[20] = target: G protein-coupled receptor kinase 5 (Homo sapiens) (UniProt P34947); experiment: Inhibition of human GRK5 at 1 uM using casein as substrate in presence of 33P-ATP by ProQinase assay
[21] = target: Choline kinase alpha (Homo sapiens) (UniProt P35790); experiment: Inhibition of recombinant human N-terminal GST-tagged CHKalpha (1 to 457 residues) expressed in Escherichia coli at 1 uM using choline chloride as substrate incubated for 40 mins by ADP-Glo assay
Homo sapiens = species: Homo sapiens; experiment: Inhibition of recombinant human N-terminal His6-tagged PI3Kalpha E542K mutant (2 to 1068 residues)/p85A (1 to 724 residues) expressed in baculovirus expression system at 1 uM using diC8 PIP2 as substrate incubated for 80 mins by ADP-Glo assay
[22] = target: Phosphatidylinositol 4,5-bisphosphate 3-kinase catalytic subunit delta isoform (Homo sapiens, UniProt O00329); experiment: Inhibition of PI3Kdelta (unknown origin) using PtdIns(4,5)P2 as substrate preincubated for 20 mins followed by substrate addition and measured after 80 mins by Kinase-Glo assay
[23] = target: Phosphatidylinositol 4-phosphate 3-kinase C2 domain-containing subunit alpha (Homo sapiens, UniProt O00443); experiment: Inhibition of human PIK3C2A using PIP2/PS as substrate by ADP-Glo assay
U2OS = experiment: Inhibition of PI3K in human U2OS cells expressing GFP-PHAkt1 assessed as reduction in IGF-stimulated PtdIns(3,4,5)P3/PtdIns(3,4)P2 level […] at 1 uM pre incubated for 1 hr followed by IGF stimulation and measured after 15 mins by Alexa Fluor 488 staining based fluorescence microscopic analysis; type: subcellular; settings: time 1.25 hrs

Chain of Rho-associated protein kinase 1 (Homo sapiens) (Q13464 2-1354 limits assumed): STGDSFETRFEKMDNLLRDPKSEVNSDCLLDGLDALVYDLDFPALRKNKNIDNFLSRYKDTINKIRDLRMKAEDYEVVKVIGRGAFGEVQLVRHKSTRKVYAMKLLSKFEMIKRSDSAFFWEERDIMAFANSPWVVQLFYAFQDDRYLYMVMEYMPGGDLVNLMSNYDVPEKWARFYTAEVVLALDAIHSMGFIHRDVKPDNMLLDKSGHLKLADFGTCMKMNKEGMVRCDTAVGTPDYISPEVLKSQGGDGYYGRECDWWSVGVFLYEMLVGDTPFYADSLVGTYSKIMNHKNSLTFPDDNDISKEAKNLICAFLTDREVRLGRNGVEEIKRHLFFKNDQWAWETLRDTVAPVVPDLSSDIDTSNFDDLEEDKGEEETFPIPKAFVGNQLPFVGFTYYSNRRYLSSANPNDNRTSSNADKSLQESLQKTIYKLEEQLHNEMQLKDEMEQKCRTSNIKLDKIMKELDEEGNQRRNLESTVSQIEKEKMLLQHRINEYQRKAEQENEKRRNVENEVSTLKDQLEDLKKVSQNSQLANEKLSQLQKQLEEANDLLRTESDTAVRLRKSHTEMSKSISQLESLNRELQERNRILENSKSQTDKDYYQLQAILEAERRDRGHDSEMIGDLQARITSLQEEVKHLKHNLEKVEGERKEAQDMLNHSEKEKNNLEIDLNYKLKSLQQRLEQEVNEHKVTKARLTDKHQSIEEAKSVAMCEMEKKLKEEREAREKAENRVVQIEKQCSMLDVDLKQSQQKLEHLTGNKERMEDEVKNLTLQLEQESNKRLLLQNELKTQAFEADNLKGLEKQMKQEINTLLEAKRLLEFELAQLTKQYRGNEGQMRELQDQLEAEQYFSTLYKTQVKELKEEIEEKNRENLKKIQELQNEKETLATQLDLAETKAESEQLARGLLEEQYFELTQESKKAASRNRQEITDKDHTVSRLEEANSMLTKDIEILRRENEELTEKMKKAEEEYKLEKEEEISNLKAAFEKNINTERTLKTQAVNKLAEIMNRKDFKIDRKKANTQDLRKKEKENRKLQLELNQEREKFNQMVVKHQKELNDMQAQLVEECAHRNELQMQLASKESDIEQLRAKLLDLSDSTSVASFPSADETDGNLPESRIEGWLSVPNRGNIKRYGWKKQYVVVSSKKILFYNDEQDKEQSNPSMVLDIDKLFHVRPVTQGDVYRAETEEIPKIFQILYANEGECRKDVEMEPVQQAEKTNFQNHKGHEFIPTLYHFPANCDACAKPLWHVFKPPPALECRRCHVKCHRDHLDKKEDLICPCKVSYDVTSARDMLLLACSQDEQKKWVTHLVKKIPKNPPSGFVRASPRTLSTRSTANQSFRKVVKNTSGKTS
Chain of Cyclin-dependent kinase 5/CDK5 activator 1 (Homo sapiens) (Q00535 whole entry): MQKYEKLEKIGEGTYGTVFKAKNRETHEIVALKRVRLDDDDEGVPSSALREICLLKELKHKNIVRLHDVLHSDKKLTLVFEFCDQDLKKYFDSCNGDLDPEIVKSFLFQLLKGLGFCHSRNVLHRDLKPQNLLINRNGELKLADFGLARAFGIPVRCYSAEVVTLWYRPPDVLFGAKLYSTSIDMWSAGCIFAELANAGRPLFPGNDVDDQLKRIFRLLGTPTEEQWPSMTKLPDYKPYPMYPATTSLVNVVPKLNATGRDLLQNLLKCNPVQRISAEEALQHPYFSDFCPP
Chain of Cyclin-dependent kinase 5/CDK5 activator 1 (Homo sapiens) (Q15078 99-307 partner limits assumed): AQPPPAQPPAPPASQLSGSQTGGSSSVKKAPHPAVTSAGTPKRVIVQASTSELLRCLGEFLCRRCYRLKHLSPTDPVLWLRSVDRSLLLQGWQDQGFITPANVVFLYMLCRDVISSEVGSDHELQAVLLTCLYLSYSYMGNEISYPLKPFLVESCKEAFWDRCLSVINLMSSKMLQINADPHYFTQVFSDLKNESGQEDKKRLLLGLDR
Chain of Choline kinase alpha (Homo sapiens) (P35790 whole entry, looked up, the tested form may be a part): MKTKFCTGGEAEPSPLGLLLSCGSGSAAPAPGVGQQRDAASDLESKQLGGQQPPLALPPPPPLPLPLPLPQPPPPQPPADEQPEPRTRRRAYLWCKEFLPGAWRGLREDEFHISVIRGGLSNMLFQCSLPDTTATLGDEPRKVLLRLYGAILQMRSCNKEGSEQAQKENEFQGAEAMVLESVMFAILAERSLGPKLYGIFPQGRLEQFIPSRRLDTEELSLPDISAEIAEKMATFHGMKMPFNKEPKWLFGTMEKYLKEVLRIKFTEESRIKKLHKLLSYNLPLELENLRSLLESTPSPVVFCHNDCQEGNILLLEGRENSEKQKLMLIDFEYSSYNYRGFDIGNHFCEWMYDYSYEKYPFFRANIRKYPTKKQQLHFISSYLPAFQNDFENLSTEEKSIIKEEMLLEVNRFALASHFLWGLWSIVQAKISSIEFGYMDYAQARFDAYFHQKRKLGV
Chain of Proto-oncogene tyrosine-protein kinase Src (Homo sapiens) (P12931 2-536 limits assumed): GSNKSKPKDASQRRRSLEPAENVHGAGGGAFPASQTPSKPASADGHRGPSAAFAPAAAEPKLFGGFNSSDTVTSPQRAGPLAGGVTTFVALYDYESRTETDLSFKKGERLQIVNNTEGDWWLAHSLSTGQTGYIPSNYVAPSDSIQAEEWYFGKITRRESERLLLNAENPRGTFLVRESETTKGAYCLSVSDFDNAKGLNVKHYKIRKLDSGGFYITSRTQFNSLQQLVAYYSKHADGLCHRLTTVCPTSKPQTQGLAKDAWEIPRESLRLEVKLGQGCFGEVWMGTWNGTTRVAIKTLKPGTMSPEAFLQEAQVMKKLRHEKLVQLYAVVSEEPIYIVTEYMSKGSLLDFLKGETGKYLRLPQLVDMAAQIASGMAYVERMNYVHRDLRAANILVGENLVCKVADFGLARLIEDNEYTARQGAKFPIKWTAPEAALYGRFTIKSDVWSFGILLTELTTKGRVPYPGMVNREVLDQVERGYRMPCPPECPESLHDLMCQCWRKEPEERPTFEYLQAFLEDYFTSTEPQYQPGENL
Chain of G protein-coupled receptor kinase 5 (Homo sapiens) (P34947 whole entry, looked up, the tested form may be a part): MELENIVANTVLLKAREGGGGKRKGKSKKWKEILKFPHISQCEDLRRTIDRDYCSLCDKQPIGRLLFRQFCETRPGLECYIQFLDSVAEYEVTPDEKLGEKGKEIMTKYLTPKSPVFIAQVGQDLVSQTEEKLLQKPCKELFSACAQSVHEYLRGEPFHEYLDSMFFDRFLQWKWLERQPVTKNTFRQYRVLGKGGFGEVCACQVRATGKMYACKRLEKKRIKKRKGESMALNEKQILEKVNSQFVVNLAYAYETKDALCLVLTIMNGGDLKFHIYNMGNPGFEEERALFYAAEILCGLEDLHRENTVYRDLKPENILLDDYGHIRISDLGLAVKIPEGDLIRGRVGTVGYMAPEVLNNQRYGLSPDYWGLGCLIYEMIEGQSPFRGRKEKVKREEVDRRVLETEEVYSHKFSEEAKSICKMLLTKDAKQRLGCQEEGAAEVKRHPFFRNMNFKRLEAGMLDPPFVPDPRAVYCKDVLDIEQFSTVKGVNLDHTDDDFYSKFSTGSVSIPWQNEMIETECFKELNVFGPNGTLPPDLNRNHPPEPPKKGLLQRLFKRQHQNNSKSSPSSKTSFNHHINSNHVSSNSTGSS
Chain of Phosphatidylinositol 4,5-bisphosphate 3-kinase catalytic subunit delta isoform (O00329 whole entry, the tested form may be a part, canonical isoform): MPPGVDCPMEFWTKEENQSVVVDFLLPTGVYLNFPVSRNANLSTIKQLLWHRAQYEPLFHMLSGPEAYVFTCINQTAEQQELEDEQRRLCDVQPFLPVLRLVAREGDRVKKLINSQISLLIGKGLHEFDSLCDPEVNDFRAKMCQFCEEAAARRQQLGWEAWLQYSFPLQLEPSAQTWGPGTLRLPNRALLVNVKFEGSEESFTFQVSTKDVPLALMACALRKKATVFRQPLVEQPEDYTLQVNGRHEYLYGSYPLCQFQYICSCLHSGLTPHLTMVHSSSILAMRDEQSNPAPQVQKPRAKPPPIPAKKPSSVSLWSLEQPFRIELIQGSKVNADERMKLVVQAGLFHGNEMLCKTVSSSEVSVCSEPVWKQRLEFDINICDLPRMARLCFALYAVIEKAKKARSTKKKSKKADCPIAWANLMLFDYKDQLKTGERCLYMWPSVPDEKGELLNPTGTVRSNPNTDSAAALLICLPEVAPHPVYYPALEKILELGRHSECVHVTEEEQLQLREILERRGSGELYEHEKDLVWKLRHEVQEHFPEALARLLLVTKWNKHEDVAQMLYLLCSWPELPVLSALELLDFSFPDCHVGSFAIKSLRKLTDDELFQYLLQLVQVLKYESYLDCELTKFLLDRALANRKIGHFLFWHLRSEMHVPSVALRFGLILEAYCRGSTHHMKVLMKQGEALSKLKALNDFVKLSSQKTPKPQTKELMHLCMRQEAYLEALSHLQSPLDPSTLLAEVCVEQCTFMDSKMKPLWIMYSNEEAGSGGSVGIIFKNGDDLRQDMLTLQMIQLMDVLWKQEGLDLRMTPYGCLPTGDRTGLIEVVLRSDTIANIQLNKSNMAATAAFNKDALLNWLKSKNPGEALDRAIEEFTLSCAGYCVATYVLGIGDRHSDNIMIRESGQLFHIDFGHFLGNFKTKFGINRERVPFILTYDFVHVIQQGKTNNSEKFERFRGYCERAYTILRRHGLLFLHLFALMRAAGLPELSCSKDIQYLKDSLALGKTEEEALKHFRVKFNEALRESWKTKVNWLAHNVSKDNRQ
Chain of TGF-beta receptor type-1 (Homo sapiens) (P36897 whole entry): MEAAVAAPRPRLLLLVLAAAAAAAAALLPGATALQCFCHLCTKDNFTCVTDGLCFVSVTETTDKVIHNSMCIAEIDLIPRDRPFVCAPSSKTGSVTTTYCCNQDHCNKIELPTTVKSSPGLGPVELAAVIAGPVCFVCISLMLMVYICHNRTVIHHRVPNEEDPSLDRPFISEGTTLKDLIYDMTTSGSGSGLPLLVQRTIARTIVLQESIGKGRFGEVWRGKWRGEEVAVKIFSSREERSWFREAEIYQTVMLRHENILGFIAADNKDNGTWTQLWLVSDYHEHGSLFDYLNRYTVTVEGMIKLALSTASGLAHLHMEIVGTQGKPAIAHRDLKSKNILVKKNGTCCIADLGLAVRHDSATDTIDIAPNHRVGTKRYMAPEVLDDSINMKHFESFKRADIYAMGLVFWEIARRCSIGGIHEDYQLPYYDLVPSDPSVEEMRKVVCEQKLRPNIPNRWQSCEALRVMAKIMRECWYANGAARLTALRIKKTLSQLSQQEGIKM

CC(C)(O)CNc1ncc(-c2ccnc(Nc3ccnc(Cl)c3)n2)c(CC2CC2)n1
Activity [1]: 109%
Activity [2]: 93%
Activity [3]: 88%
Activity [4]: 84%
inhibition [5]: inactive
inhibition [6]: inactive
inhibition [7]: inactive
inhibition [8]: inactive
inhibition [9]: inactive
inhibition [10]: inactive
inhibition [11]: inactive
inhibition [12]: inactive
inhibition [13]: inactive
inhibition [14]: inactive
inhibition [15]: inactive
inhibition [16]: inactive
inhibition [17]: inactive
inhibition [18]: inactive
inhibition [19]: inactive
inhibition [20]: inactive
inhibition [21]: inactive
inhibition (Homo sapiens): inactive
IC50 [22]: 1900 nM
IC50 [23]: > 10000 nM
inhibition (U2OS): inactive
